Measured values published in ChEMBL document CHEMBL1914366, “Bioassay-guided identification of an anti-inflammatory prenylated acylphloroglucinol from Melicope ptelefolia and molecular insights into its interaction with 5-lipoxygenase” (Bioorg Med Chem, 2011).
Values belong to the molecule of their own block, whether it stands above or below them. Calls of active or inactive are those of the source. No cut-off for these calls is given here.

How the values were obtained:
[1] = target: T1, Polyunsaturated fatty acid 5-lipoxygenase (Homo sapiens) (UniProt P09917); test: Inhibition of human 5-LOX in human peripheral blood mononuclear leukocytes assessed as inhibition of calymycin A23187 stimulated LTB4 production at 10 nM preincubated for 15 mins before stimulation measured after 15 mins by enzyme immunoassay
T1 sequence (whole entry): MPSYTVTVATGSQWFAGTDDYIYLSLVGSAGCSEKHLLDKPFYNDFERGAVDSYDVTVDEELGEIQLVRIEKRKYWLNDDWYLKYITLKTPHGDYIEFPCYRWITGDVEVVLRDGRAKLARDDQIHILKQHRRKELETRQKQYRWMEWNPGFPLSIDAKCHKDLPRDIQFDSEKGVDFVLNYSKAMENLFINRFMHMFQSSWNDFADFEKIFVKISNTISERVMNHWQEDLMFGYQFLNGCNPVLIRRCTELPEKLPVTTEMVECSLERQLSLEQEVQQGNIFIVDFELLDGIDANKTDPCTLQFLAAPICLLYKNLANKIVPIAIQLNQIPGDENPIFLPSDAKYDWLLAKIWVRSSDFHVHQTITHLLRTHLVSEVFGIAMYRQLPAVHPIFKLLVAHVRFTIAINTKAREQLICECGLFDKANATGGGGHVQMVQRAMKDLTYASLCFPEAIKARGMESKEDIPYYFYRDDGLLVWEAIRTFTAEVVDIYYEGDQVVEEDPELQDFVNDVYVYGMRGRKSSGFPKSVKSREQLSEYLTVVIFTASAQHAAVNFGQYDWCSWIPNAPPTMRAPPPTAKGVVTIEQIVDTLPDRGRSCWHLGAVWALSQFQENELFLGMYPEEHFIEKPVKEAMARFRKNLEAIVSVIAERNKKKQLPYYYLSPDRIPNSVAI
Outline: (§1)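 Human peripheral blood mononuclear leukocytes (5 × 10^6 cells/ml) in HBSS were preincubated with compound or vehicle for 15 min at 37 °C. Calcimycin (A23187, 30 µM) was added for a further 15 min and the reaction was stopped with 1 N HCl. LTB4 was quantified by EIA. The assay was run by a contract laboratory.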

[2] = target: T2, Prostaglandin G/H synthase 1 (Homo sapiens, UniProt P23219); test: Inhibition of COX1 in human platelets assessed as inhibition of conversion of arachidonic acid to PGE2 at 10 nM preincubated for 15 mins before substrate addition measured after 15 mins by enzyme immunoassay
T2 sequence (P23219 whole entry): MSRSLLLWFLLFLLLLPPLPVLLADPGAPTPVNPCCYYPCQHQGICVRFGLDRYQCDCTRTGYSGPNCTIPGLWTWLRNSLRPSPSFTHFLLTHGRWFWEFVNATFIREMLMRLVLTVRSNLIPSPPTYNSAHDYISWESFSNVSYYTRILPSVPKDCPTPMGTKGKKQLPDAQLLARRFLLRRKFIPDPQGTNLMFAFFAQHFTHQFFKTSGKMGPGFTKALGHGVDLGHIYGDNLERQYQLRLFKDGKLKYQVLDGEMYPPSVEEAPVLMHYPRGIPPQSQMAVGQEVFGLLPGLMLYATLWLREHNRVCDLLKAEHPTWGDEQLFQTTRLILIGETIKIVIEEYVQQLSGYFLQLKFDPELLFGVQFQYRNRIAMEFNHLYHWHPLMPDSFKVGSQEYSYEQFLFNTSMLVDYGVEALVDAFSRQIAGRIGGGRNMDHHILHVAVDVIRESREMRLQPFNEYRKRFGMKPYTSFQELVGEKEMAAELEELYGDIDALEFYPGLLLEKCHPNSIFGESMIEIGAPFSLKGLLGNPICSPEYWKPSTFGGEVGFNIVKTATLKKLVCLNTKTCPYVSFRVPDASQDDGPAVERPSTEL
Outline: (§2)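 Human platelets (5 × 10^7/ml) in HBSS (15 mM, pH 7.4) were incubated with compound or vehicle for 15 min at 37 °C. Arachidonic acid (100 µM) was added for 15 min and the reaction was stopped with 1 N HCl. PGE2 was measured by EIA. The assay was run by a contract laboratory.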

[3] = target: T2, Prostaglandin G/H synthase 1; test: Inhibition of COX1 in human platelets assessed as inhibition of conversion of arachidonic acid to PGE2 at 10 uM preincubated for 15 mins before substrate addition measured after 15 mins by enzyme immunoassay; outline: as §2
[4] = Inhibition of soybean 15-LOX type 1-B assessed as inhibition of conversion of linoleic acid to (9Z,11E)-(13S)-13-hydroperoxyoctadeca-9,11-dienoate preincubated for 10 mins before substrate addition measured after 6 mins by spectrophotometry; set-up: species or system Glycine max
Outline: (§3)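 Soybean lipoxygenase type I-B (80 U/well) in sodium phosphate buffer (100 mM, pH 8.0) was incubated with sample in MeOH for 10 min at 25 °C. Linoleic acid was then added and A234 was followed for 6 min. Samples were run in triplicate. Pure compounds were screened at a final 25 µg/mL.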

[5] = target: T3, Prostaglandin G/H synthase 2 (Homo sapiens) (UniProt P35354); test: Inhibition of human recombinant COX2 expressed in insect Sf21 cells assessed as inhibition of conversion of arachidonic acid to PGE2 at 10 uM preincubated for 15 mins before substrate addition measured after 5 mins by enzyme immunoassay
T3 sequence (whole entry): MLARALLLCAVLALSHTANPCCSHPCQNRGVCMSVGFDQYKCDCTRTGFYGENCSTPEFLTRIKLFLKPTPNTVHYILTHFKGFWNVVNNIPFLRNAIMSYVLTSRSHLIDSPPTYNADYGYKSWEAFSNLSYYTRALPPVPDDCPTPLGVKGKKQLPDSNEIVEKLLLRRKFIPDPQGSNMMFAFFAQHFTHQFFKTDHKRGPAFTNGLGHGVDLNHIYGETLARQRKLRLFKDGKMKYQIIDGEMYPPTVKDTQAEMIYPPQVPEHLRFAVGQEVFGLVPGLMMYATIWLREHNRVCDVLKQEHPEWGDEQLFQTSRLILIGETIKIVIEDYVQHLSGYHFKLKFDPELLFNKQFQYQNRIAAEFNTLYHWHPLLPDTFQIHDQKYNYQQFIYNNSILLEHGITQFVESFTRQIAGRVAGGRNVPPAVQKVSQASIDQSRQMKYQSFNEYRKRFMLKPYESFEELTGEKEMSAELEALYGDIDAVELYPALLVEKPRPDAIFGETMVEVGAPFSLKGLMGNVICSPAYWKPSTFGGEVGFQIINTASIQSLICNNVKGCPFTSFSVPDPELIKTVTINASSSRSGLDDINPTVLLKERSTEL
Outline: (§4)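 Human recombinant COX-2 expressed in Sf21 cells (0.11 U) was preincubated with compound or vehicle, 1 mM reduced GSH, 500 µM phenol and 1 µM hematin in Tris-HCl (100 mM, pH 7.7) for 15 min at 37 °C. Arachidonic acid (0.3 mM) was added for 5 min and the reaction was stopped with 1 N HCl. After centrifugation, PGE2 was measured by EIA.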

[6] = target: T3, Prostaglandin G/H synthase 2 (Homo sapiens); test: Inhibition of human recombinant COX2 expressed in insect Sf21 cells assessed as inhibition of conversion of arachidonic acid to PGE2 at 0.1 uM preincubated for 15 mins before substrate addition measured after 5 mins by enzyme immunoassay; outline: as §4
[7] = target: T1, Polyunsaturated fatty acid 5-lipoxygenase (Homo sapiens); test: Inhibition of human 5-LOX in human peripheral blood mononuclear leukocytes assessed as inhibition of calymycin A23187 stimulated LTB4 production at 0.1 uM preincubated for 15 mins before stimulation measured after 15 mins by enzyme immunoassay; outline: as §1
[8] = Metal chelating activity of the compound assessed as formation of iron complex in PBS at pH 7.4 at 50 uM after 10 secs by UV-vis spectrometry in presence of 100 uM FeCl3; type: functional
Outline: (§5)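 Compound was taken from a 1 mM methanol stock and diluted to 50 µM in PBS (10 mM, pH 7.4). Salt solution (CuSO4, FeCl3 or FeSO4) was added at 50 or 100 µM. Absorption spectra from 200–600 nm were recorded after 10 s and compared with the compound alone.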

[9] = target: T2, Prostaglandin G/H synthase 1; test: Inhibition of COX1 in human platelets assessed as inhibition of conversion of arachidonic acid to PGE2 preincubated for 15 mins before substrate addition measured after 15 mins by enzyme immunoassay; outline: as §2
[10] = Metal chelating activity of the compound assessed as formation of copper complex in PBS at pH 7.4 at 50 uM after 10 secs by UV-vis spectrometry in presence of 100 uM CuSO4; type: functional; outline: as §5
[11] = Cytotoxicity against NMRI mouse macrophages by MTT assay; type: cell-based; settings: macrophage
Outline: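 Macrophages from the 5-LOX assay wells were used after supernatant collection. Cells received MTT (5 mg/ml in PBS, 20 µl/well) for 4 h at 37 °C, then the formazan was dissolved in DMSO and absorbance was read at 550 nm. Values are mean ± S.D., mostly from triplicate determinations.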

[12] = target: T4, Prostaglandin G/H synthase 2 (Homo sapiens, UniProt P35354); test: Inhibition of human recombinant COX2 expressed in insect Sf21 cells assessed as inhibition of conversion of arachidonic acid to PGE2 preincubated for 15 mins before substrate addition measured after 5 mins by enzyme immunoassay; outline: as §4
T4 sequence (P35354 whole entry): T3 sequence (whole entry)

[13] = target: T2, Prostaglandin G/H synthase 1; test: Inhibition of COX1 in human platelets assessed as inhibition of conversion of arachidonic acid to PGE2 at 0.1 uM preincubated for 15 mins before substrate addition measured after 15 mins by enzyme immunoassay; outline: as §2
[14] = target: T3, Prostaglandin G/H synthase 2 (Homo sapiens); test: Inhibition of human recombinant COX2 expressed in insect Sf21 cells assessed as inhibition of conversion of arachidonic acid to PGE2 at 10 nM preincubated for 15 mins before substrate addition measured after 5 mins by enzyme immunoassay; outline: as §4
[15] = target: T1, Polyunsaturated fatty acid 5-lipoxygenase (Homo sapiens); test: Inhibition of human 5-LOX in human peripheral blood mononuclear leukocytes assessed as inhibition of calymycin A23187 stimulated LTB4 production at 10 uM preincubated for 15 mins before stimulation measured after 15 mins by enzyme immunoassay; outline: as §1
[16] = target: T5, Polyunsaturated fatty acid 5-lipoxygenase (Mus musculus, UniProt P48999); test: (§6) Inhibition of 5-LOX in calcium ionophore A23187-stimulated NMRI mouse macrophage assessed as inhibition of LTC4 production preincubated for 60 mins before stimulation measured after 2 hrs by ELISA
T5 sequence (P48999 whole entry): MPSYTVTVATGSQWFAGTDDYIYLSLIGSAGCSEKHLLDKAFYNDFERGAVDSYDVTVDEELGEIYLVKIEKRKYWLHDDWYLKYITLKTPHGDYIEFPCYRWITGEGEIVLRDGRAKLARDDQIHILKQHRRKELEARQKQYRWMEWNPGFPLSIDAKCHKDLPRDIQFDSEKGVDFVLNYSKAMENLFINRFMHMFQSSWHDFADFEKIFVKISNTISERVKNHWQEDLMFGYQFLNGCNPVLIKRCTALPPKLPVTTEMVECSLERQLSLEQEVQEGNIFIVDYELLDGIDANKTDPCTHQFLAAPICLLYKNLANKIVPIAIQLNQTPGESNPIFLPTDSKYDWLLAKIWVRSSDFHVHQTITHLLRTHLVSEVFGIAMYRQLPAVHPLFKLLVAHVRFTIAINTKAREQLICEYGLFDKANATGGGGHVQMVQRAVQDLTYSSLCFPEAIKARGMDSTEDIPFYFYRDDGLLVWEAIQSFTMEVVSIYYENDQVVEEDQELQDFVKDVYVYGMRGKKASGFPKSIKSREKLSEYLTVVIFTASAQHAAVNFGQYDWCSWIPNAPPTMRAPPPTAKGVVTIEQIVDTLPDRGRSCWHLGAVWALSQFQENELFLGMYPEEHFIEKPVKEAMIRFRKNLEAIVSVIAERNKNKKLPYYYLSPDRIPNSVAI
Outline: (§7)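 Male NMRI mice (20 ± 5 g) were given 1 ml thioglycolate ip and peritoneal macrophages were lavaged with PBS 3 days later. Cells were adhered overnight at 5 × 10^5 cells/well and then moved to serum-free DMEM. Compound was added for 60 min at 37 °C, then A23187 to a final 10^-6 M for 2 h. Supernatant cysLTs were measured by ELISA against a standard curve. Values are mean ± S.D., mostly triplicate, compared by unpaired t-test.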

[17] = target: T6, Polyunsaturated fatty acid 5-lipoxygenase (Mus musculus) (UniProt P48999); test: as §6; outline: as §7
T6 sequence (whole entry): T5 sequence (P48999 whole entry)

[18] = target: T1, Polyunsaturated fatty acid 5-lipoxygenase (Homo sapiens); test: Inhibition of human 5-LOX in human peripheral blood mononuclear leukocytes assessed as inhibition of calymycin A23187 stimulated LTB4 production at 1 uM preincubated for 15 mins before stimulation measured after 15 mins by enzyme immunoassay; outline: as §1
[19] = Metal chelating activity of the compound assessed as formation of iron complex in PBS at pH 7.4 at 50 uM after 10 secs by UV-vis spectrometry in presence of 100 uM FeSO4; type: functional; outline: as §5
[20] = target: T7, Polyunsaturated fatty acid 5-lipoxygenase (Homo sapiens, UniProt P09917); test: Inhibition of human 5-LOX in human peripheral blood mononuclear leukocytes assessed as inhibition of calymycin A23187-stimulated LTB4 production preincubated for 15 mins before stimulation measured after 15 mins by enzyme immunoassay; outline: as §1
T7 sequence (P09917 whole entry): T1 sequence (whole entry)

[21] = target: T2, Prostaglandin G/H synthase 1; test: Inhibition of COX1 in human platelets assessed as inhibition of conversion of arachidonic acid to PGE2 at 1 uM preincubated for 15 mins before substrate addition measured after 15 mins by enzyme immunoassay; outline: as §2
[22] = test system: Radical scavenging activity; test: Antioxidant activity assessed as DPPH radical scavenging activity; type: functional
Outline: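 DPPH radical scavenging run by a previously published method, with quercetin as positive control; triplicate tests, with absorbances averaged before calculating activity.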

[23] = target: T3, Prostaglandin G/H synthase 2 (Homo sapiens); test: Inhibition of human recombinant COX2 expressed in insect Sf21 cells assessed as inhibition of conversion of arachidonic acid to PGE2 at 1 uM preincubated for 15 mins before substrate addition measured after 5 mins by enzyme immunoassay; outline: as §4
Glycine max = test: Inhibition of soybean 15-LOX type 1-B assessed as inhibition of conversion of linoleic acid to (9Z,11E)-(13S)-13-hydroperoxyoctadeca-9,11-dienoate at 25 ug/ml preincubated for 10 mins before substrate addition measured after 6 mins by spectrophotometry; outline: as §3

- inhibition [1]: 6%
- inhibition [2]: -5%
- inhibition [3]: 91%
- IC50 [4]: 20.4 µM
- inhibition [5]: 100%
- inhibition [6]: 28%
- inhibition [7]: 13%
- IC50 [9]: 6.9 µM
- IC50 [12]: 400 nM
- inhibition [13]: -1%
- inhibition [14]: 14%
- inhibition [15]: 102%
- IC50 [16]: 1800 nM
- inhibition [17]: Dose-dependent effect
- inhibition [18]: 75%
- IC50 [20]: 420 nM
- inhibition [21]: -9%
- IC50 [22]: 46 µM
- inhibition [23]: 60%
SMILES: CC(=O)c1c(O)cc(O)c(C/C=C(\C)CCC=C(C)C)c1O
- Activity [8]: inactive
- Activity [10]: inactive
- Activity [11]: Non-toxic
- Activity [19]: inactive

SMILES: O=c1c(O)c(-c2ccc(O)c(O)c2)oc2cc(O)cc(O)c12 [QUERCETIN]
- IC50 [22]: 6.91 µM

- IC50 [4]: 9.82 µM
- inhibition (Glycine max): 88.8%
SMILES: CC(Cc1ccc(O)c(O)c1)C(C)Cc1ccc(O)c(O)c1 (stereo unspecified) [NORDIHYDROGUAIARETIC ACID]
